The values below come from ChEMBL document CHEMBL1143023, “Chemical synthesis and biological activities of 16alpha-derivatives of 5alpha-androstane-3alpha,17beta-diol as antiandrogens” (2007).

For orientation: inhibition means how much of the control response was suppressed.

The nature of assay [1]: Inhibition of DHT-stimulated proliferation of androgen sensitive AR+ Shionogi cells at 0.1 uM. The assay is classed as functional. Particulars: Mus musculus.
Assay [2] in a line: Inhibition of DHT-stimulated proliferation of androgen sensitive AR+ Shionogi cells at 1 uM. Format: functional. Particulars: Mus musculus.
Assay [3] is described as follows: Proliferative activity on androgen sensitive AR+ Shionogi cells at 0.1 uM relative to DHT. Format: functional, Mus musculus. In outline:
(§1)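 AR+ Shionogi cells were given test compound alone, without DHT, for 10 days. Growth was read as DNA content by a modified Fiszer-Szafarz method. Stimulation % = 100 × [DNA(compound) − DNA(control)]/[DNA(DHT) − DNA(control)], with 0.3 nM DHT set as 100%. One experiment in triplicate.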

Assay [4] relates to PC-3. Nature of the assay: Reduction of non-androgen sensitive AR- PC3 cell growth at 0.3 uM. The assay is classed as functional, cell-based. The gist of the method:
(§2)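 PC-3 human prostate carcinoma (AR−) cells from passage 28 were allowed to adhere for 24 h. Medium was then changed to MEM with 2% charcoal-stripped FBS containing compound from 1000-fold ethanol stocks; the vehicle control was 0.1% EtOH. Cells grew 9 days at 37 °C, 5% CO2, with medium changes every 2–3 days. DNA content was measured; triplicate wells.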

Assay [5] in a line: Stimulation of androgen sensitive AR+ Shionogi cell proliferation at 1 uM. Format: functional, Mus musculus. The gist of the method:
as §1

Assay [6] has as its system PC-3. The experiment in a line: Reduction of non-androgen sensitive AR- PC3 cell growth at 1 uM. The assay is classed as functional, cell-based. The gist of the method:
as §2

Structures are written as SMILES. Calls of active or inactive are those of the source. No cut-off for these calls is given here.

Turning to `C[C@]12CC[C@@H](O)C[C@@H]1CC[C@@H]1[C@@H]2CC[C@]2(C)[C@@H](O)[C@H](CCCOCc3ccc(Br)cc3)C[C@@H]12`, in assay [1], testing at 0.1 µM gave an inhibition of 0%. This compound yielded an inhibition at 1 µM in assay [2] of 7%. In assay [3], this compound registered an Activity of 163%.

In assay [1], `C[C@]12CCC(=O)C[C@@H]1CC[C@@H]1[C@@H]2CC[C@]2(C)[C@@H](O)[C@H](CCCSC#N)C[C@@H]12` had an inhibition at 0.1 µM of 0%. The same compound registered an inhibition at 1 µM in assay [2] of 45%. Also, in assay [3], the Activity came to 21%.

Turning to `C[C@]12CC[C@H]3[C@@H](CCC4CC(=O)CC[C@@]43C)[C@@H]1C[C@@H](CCCI)[C@@H]2O` (stereo partly specified), in assay [1], the inhibition at 0.1 µM worked out at 41%. Besides, the inhibition at 1 µM in assay [2] turned out to be 76%. The compound further registered an Activity in assay [3] of 22%.

As for `CO[C@@H]1CC[C@@]2(C)[C@@H](CC[C@@H]3[C@@H]2CC[C@]2(C)[C@@H](O)[C@H](CCCI)C[C@@H]32)C1`, in assay [1], the inhibition at 0.1 µM amounted to 0%. In assay [2], this compound displayed an inhibition at 1 µM of 46%. This compound returned an Activity in assay [3] of 0%.

The compound `C[C@]12CC[C@@H](O)C[C@@H]1CC[C@@H]1[C@@H]2CC[C@]2(C)[C@@H](O)[C@H](CCCF)C[C@@H]12` showed an inhibition at 0.1 µM in assay [1] of 44%. The inhibition at 1 µM in assay [2] amounted to 70%. The compound also registered an Activity in assay [3] of 0%.

As to `C[C@]12CC[C@@H](O)C[C@@H]1CC[C@@H]1[C@@H]2CC[C@]2(C)[C@@H](O)[C@H](CCCN=[N+]=[N-])C[C@@H]12`, the inhibition at 0.1 µM in assay [1] came to 58%. Further, 1 µM produced 89% inhibition in assay [2]. Besides, the Activity in assay [3] was 0%.

With `CC(C)(O)C(=O)Nc1ccc([N+](=O)[O-])c(C(F)(F)F)c1` [HYDROXYFLUTAMIDE], in assay [1], 0.1 µM produced 67% inhibition. The inhibition at 1 µM in assay [2] is 100%. The same compound registered an Activity in assay [3] of 0%.

In assay [1], `C[C@]12CC[C@H]3[C@@H](CCC4CC(=O)CC[C@@]43C)[C@@H]1C[C@@H](CCCO)[C@@H]2O` (stereo partly specified) gave an inhibition at 0.1 µM of 54%. Also, the inhibition at 1 µM in assay [2] amounted to 46%. In addition, the Activity in assay [3] was found to be 9%.

For `C[C@]12CC[C@@H](O)C[C@@H]1CC[C@@H]1[C@@H]2CC[C@]2(C)[C@@H](O)[C@H](CCCSC#N)C[C@@H]12`, the inhibition at 0.1 µM in assay [1] was 2%. This compound also yielded an inhibition at 1 µM in assay [2] of 50%. In addition, in assay [3], the Activity came out at 5%.

For `C[C@]12CC[C@H]3[C@@H](CCC4CC(=O)CC[C@@]43C)[C@@H]1C[C@@H](CCCCl)[C@@H]2O` (stereo partly specified), the outcome in the assay on PC-3 [4] and in the assay with PC-3 [6] was inactive. Also, 0.1 µM produced 44% inhibition in assay [1]. In addition, the Activity in assay [5] came to 52%; in assay [3] it was 36%. This compound also showed an inhibition at 1 µM in assay [2] of 42%.

As for `C[C@]12CC[C@@H](O)C[C@@H]1CC[C@@H]1[C@@H]2CC[C@]2(C)[C@@H](O)[C@H](CCCCl)C[C@@H]12`, the outcome in the assay with PC-3 [4] and in the assay with PC-3 [6] was inactive. Moreover, in assay [1], at 0.1 µM the inhibition was 67%. For the same compound, the inhibition at 1 µM in assay [2] was found to be 94%. The same compound gave an Activity in assay [3] of 0%.

As for `C[C@]12CC[C@H]3[C@@H](CCC4CC(=O)CC[C@@]43C)[C@@H]1C[C@@H](CCCN=[N+]=[N-])[C@@H]2O` (stereo partly specified), in assay [1], at 0.1 µM the inhibition was 73%. In addition, the inhibition at 1 µM in assay [2] stood at 58%. For the same compound, in assay [3], the Activity stood at 33%.

Regarding `C[C@]12CC[C@@H](O)C[C@@H]1CC[C@@H]1[C@@H]2CC[C@]2(C)[C@@H](O)[C@H](CCCI)C[C@@H]12`, the inhibition at 0.1 µM in assay [1] is 36%. This compound yielded an inhibition at 1 µM in assay [2] of 90%. In assay [3], this compound yielded an Activity of 0%.

As to `C[C@]12CC[C@@H](O)C[C@@H]1CC[C@@H]1[C@@H]2CC[C@]2(C)[C@@H](O)[C@H](CCCO)C[C@@H]12`, the inhibition at 0.1 µM in assay [1] was found to be 16%. In addition, 1 µM produced 35% inhibition in assay [2]. The same compound showed an Activity in assay [3] of 0%.

As for `C[C@]12CC[C@@H](O)C[C@@H]1CC[C@@H]1[C@@H]2CC[C@]2(C)[C@@H](O)[C@H](CCCN)C[C@@H]12`, the inhibition at 0.1 µM in assay [1] came to 0%. Also, 1 µM produced 0% inhibition in assay [2]. In assay [3], this compound yielded an Activity of 1%.

Turning to `C[C@]12CCC(=O)C[C@@H]1CC[C@@H]1[C@@H]2CC[C@]2(C)[C@@H](O)[C@H](CCCOCc3ccc(Br)cc3)C[C@@H]12`, in assay [1], the inhibition at 0.1 µM came to 0%. In addition, the inhibition at 1 µM in assay [2] stood at 0%. The same compound had an Activity in assay [3] of 153%.

`C[C@]12CC[C@@H](O)C[C@@H]1CC[C@@H]1[C@@H]2CC[C@]2(C)[C@@H](O)[C@H](CCCBr)C[C@@H]12` gave an inhibition at 0.1 µM in assay [1] of 46%. Further, the inhibition at 1 µM in assay [2] worked out at 80%. This compound registered an Activity in assay [3] of 0%.
